Activity calls are given as the source filed them. No cut-off for these calls is given here.
Experiments:
DU-145 [1] = assay: Cell cycle arrest in human DU145 cells assessed as accumulation at G2/M phase at 2 uM after 48 hrs by FACS analysis (reference value: 21.07%); assay type: functional
DU-145 [2] = assay: Cell cycle arrest in human DU145 cells assessed as accumulation at S phase at 1 uM after 48 hrs by FACS analysis (reference value: 16.22%); assay type: functional
DU-145 [3] = assay: Cell cycle arrest in human DU145 cells assessed as accumulation at G0/G1 phase at 1 uM after 48 hrs by FACS analysis (reference value: 53.60%); assay type: functional
NIH3T3 = assay: Antiproliferative activity against mouse NIH/3T3 cells after 48 hrs by MTT assay; assay type: functional, cell-based; conditions: NIH3T3, 48 h
DU-145 [4] = assay: Cell cycle arrest in human DU145 cells assessed as accumulation at G2/M phase at 1 uM after 48 hrs by FACS analysis (reference value: 21.07%); assay type: functional
HeLa = assay: Antiproliferative activity against human HeLa cells after 48 hrs by MTT assay; assay type: functional, cell-based
DU-145 [5] = assay: Induction of apoptosis in human DU145 cells assessed as early apoptotic cells at 1 uM after 48 hrs by annexin-V/FITC/propidium iodide staining-based FACS analysis (reference value: 3.61%); assay type: functional
DU-145 [6] = assay: Cell cycle arrest in human DU145 cells assessed as accumulation at sub-G1 phase at 1 uM after 48 hrs by FACS analysis (reference value: 7.71%); assay type: functional
DU-145 [7] = assay: Cell cycle arrest in human DU145 cells assessed as accumulation at S phase at 2 uM after 48 hrs by FACS analysis (reference value: 16.22%); assay type: functional
DU-145 [8] = assay: Cell cycle arrest in human DU145 cells assessed as accumulation at sub-G1 phase at 2 uM after 48 hrs by FACS analysis (reference value: 7.71%); assay type: functional
Calf thymus DNA [9] = assay: Binding affinity to calf thymus double stranded DNA assessed as hypochromicity at 10 uM by […] method; assay type: nucleic-acid assay; conditions: Bos taurus
DU-145 [10] = assay: Induction of apoptosis in human DU145 cells assessed as late apoptotic cells at 2 uM after 48 hrs by annexin-V/FITC/propidium iodide staining-based FACS analysis (reference value: 4.46%); assay type: functional
Calf thymus DNA [11] = assay: Binding affinity to calf thymus double stranded DNA at 25 uM by UV-vis spectroscopic method; assay type: nucleic-acid assay; conditions: Bos taurus
Calf thymus DNA [12] = assay: Binding affinity to calf thymus double stranded DNA at 10 uM by spectrofluorimetric method; assay type: nucleic-acid assay; conditions: Bos taurus
[13] = biological target: T1, Topoisomerase I (Bos taurus) (UniProt Q2HPH0); assay: Inhibition of calf thymus DNA topoisomerase 1 at 20 uM using pBR322 DNA as substrate after 30 mins by agarose gel electrophoresis method
T1 sequence (whole entry): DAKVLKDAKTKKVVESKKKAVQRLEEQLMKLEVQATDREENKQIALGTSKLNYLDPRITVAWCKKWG

DU-145 [14] = assay: Induction of apoptosis in human DU145 cells assessed as necrotic cells at 1 uM after 48 hrs by annexin-V/FITC/propidium iodide staining-based FACS analysis (reference value: 0.49%); assay type: functional
MCF7 = assay: Antiproliferative activity against human MCF7 cells after 48 hrs by MTT assay; assay type: functional, cell-based; conditions: MCF7, 48 h
DU-145 [15] = assay: Induction of apoptosis in human DU145 cells assessed as early apoptotic cells at 2 uM after 48 hrs by annexin-V/FITC/propidium iodide staining-based FACS analysis (reference value: 3.61%); assay type: functional
DU-145 [16] = assay: Induction of apoptosis in human DU145 cells assessed as viable cells at 2 uM after 48 hrs by annexin-V/FITC/propidium iodide staining-based FACS analysis (reference value: 91.44%); assay type: functional; conditions: DU-145, 48 h, read-out: Activity
DU-145 [17] = assay: Antiproliferative activity against human DU145 cells after 48 hrs by MTT assay; assay type: functional, cell-based; conditions: DU-145, 48 h
A549 = assay: Antiproliferative activity against human A549 cells after 48 hrs by MTT assay; assay type: functional, cell-based; conditions: A549, 48 h
Calf thymus DNA [18] = assay: Binding affinity to calf thymus double stranded DNA at 20 uM by CD spectroscopic method; assay type: nucleic-acid assay; conditions: Bos taurus
DNA [19] = assay: Induction of Escherichia coli pBR322 DNA cleavage at 20 uM incubated in presence of UV-light for 1 hr by agarose gel electrophoresis; assay type: nucleic-acid assay
Method in brief: (§1)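 pBR322 plasmid DNA was incubated with 20 µM ligand, either in the dark or under UV-light irradiation for 1 h. Products were separated by gel electrophoresis. Irradiated DNA solution alone served as the control.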

DU-145 [20] = assay: Induction of apoptosis in human DU145 cells assessed as viable cells at 1 uM after 48 hrs by annexin-V/FITC/propidium iodide staining-based FACS analysis (reference value: 91.44%); assay type: functional; conditions: DU-145, 48 h, read-out: Activity
DNA [21] = assay: Induction of Escherichia coli pBR322 DNA cleavage at 20 uM incubated in dark condition by agarose gel electrophoresis; assay type: nucleic-acid assay; method in brief: as §1
DU-145 [22] = assay: Induction of apoptosis in human DU145 cells assessed as late apoptotic cells at 1 uM after 48 hrs by annexin-V/FITC/propidium iodide staining-based FACS analysis (reference value: 4.46%); assay type: functional
DU-145 [23] = assay: Induction of apoptosis in human DU145 cells assessed as necrotic cells at 2 uM after 48 hrs by annexin-V/FITC/propidium iodide staining-based FACS analysis (reference value: 0.49%); assay type: functional
Calf thymus DNA [24] = assay: Binding affinity to calf thymus double stranded DNA at 15 uM by ostwald viscometer; assay type: nucleic-acid assay; conditions: Bos taurus
DU-145 [25] = assay: Cell cycle arrest in human DU145 cells assessed as accumulation at G0/G1 phase at 2 uM after 48 hrs by FACS analysis (reference value: 53.60%); assay type: functional

| IC50 (HeLa) [µM] | Activity (Calf thymus DNA [9]) [%] | Activity (Calf thymus DNA [11]) | Activity (Calf thymus DNA [12]) | inhibition [13] | IC50 (MCF7) [µM] | IC50 (DU-145 [17]) [µM] | Structure (SMILES) | Activity (DU-145 [1]) [%] | Activity (DU-145 [2]) [%] | Activity (DU-145 [3]) [%] | IC50 (NIH3T3) [µM] | Activity (DU-145 [4]) [%] | Activity (DU-145 [5]) [%] | Activity (DU-145 [6]) [%] | Activity (DU-145 [7]) [%] | Activity (DU-145 [8]) [%] | Activity (DU-145 [10]) [%] | Activity (DU-145 [14]) [%] | Activity (DU-145 [15]) [%] | viability at 2 µM (DU-145 [16]) [%] | further results |
| --- | --- | --- | --- | --- | --- | --- | --- | --- | --- | --- | --- | --- | --- | --- | --- | --- | --- | --- | --- | --- | --- |
| 3.25 | 10 to 12 | Active | Active | Active | 8.5 | 1.8 | Fc1ccc(-c2nc(C(c3c[nH]c4ccccc34)c3c[nH]c4ccccc34)cc3c2[nH]c2ccccc23)cc1 | 62.86 | 19.16 | 15.15 | 140 | 57.46 | 8.49 | 6.91 | 17.41 | 4.93 | 5.06 | 0.23 | 38.28 | 55.5 | IC50 (A549): 2.04 µM; Activity (Calf thymus DNA [18]): Active; Activity (DNA [19]): Active; viability at 1 µM (DU-145 [20]): 84.7%; Activity (DNA [21]): Not Active; Activity (DU-145 [22]): 6.55%; Activity (DU-145 [23]): 1.14%; Activity (Calf thymus DNA [24]): Active; Activity (DU-145 [25]): 13.58% |
| 2.54 | 10 to 12 | Active | Active | Active | 5.85 | 1.86 | Cc1ccc(-c2nc(C(c3c[nH]c4ccc(Br)cc34)c3c[nH]c4ccc(Br)cc34)cc3c2[nH]c2ccccc23)cc1 | 57.12 | 16.37 | 54.58 | 125 | 22.04 | 6.43 | 5.57 | 19.52 | 6.05 | 3.12 | 0.12 | 32.76 | 63.6 | IC50 (A549): 2.51 µM; Activity (Calf thymus DNA [18]): Active; Activity (DNA [19]): Active; viability at 1 µM (DU-145 [20]): 87%; Activity (DNA [21]): Not Active; Activity (DU-145 [22]): 6.43%; Activity (DU-145 [23]): 0.47%; Activity (Calf thymus DNA [24]): Active; Activity (DU-145 [25]): 15.92% |
